Laboratory results: ChEMBL document CHEMBL3407478, “Development of a series of aryl pyrimidine kynurenine monooxygenase inhibitors as potential therapeutic agents for the treatment of Huntington's disease” (J Med Chem, 2015)
Values after ≈ are worked out from the molar mass of the structure shown. Each block holds one compound with its values, some of them ahead of it.

Tests used:
[1] = Lipophilicity, log P of the compound at pH 7; assay type: physicochemical; settings: buffer
[2] = Aqueous solubility of the compound; assay type: physicochemical
Liver = test: Intrinsic clearance in mouse liver microsomes assessed per mg of protein; assay type: ADME; design: unit not given here
Procedure, shortened: (§1)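 Stability assessed in human, rat and mouse liver microsomes; intrinsic clearance expressed per mg microsomal protein.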

[3] = Permeability from apical to basolateral side in human Caco2 cells; assay type: ADME, cell-based; settings: Caco-2, read-out: permeability
[4] = Permeability from basolateral to apical side in human Caco2 cells; assay type: ADME, cell-based; settings: Caco-2, read-out: permeability
Liver microsome [5] = test: Intrinsic clearance in human liver microsomes assessed per mg of protein; assay type: ADME; design: unit not given here; procedure, shortened: as §1
Liver microsome [6] = test: Intrinsic clearance in rat liver microsomes assessed per mg of protein; assay type: ADME; design: unit not given here; procedure, shortened: as §1
[7] = biological target: T1, Kynurenine 3-monooxygenase (Homo sapiens, UniProt O15229); test: Inhibition of human KMO assessed as conversion of kynurenine to 3-hydroxykynurenine by LC-MS/MS analysis
[8] = biological target: T2, Kynurenine 3-monooxygenase (Rattus norvegicus, UniProt O88867); test: Inhibition of rat KMO assessed as conversion of kynurenine to 3-hydroxykynurenine by LC-MS/MS analysis
Procedure, shortened: (§2)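 Mitochondrial fractions from mouse or rat liver tissue used as KMO source. Conversion of kynurenine to 3-hydroxykynurenine quantified by LC-MS/MS; IC50 averaged from triplicate tests.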

[9] = biological target: T2, Kynurenine 3-monooxygenase; test: Inhibition of KMO in rat microglia cells; assay type: cell-based
Procedure, shortened: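 Freshly isolated neonatal rat microglial cultures, induced to express KMO by a pro-inflammatory protocol. Exogenous KYN added; conversion to 3-HK monitored by mass spectrometry.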

[10] = biological target: Kynurenine 3-monooxygenase (Mus musculus, UniProt Q91WN4); test: Inhibition of mouse KMO assessed as conversion of kynurenine to 3-hydroxykynurenine by LC-MS/MS analysis; procedure, shortened: as §2
[11] = biological target: T1, Kynurenine 3-monooxygenase; test: Inhibition of human KMO transfected in CHO cells assessed as conversion of kynurenine to 3-hydroxykynurenine by LC-MS/MS analysis; assay type: cell-based
[12] = biological target: T1, Kynurenine 3-monooxygenase; test: Inhibition of KMO in human PBMC
[13] = biological target: T1, Kynurenine 3-monooxygenase; test: Inhibition of KMO (unknown origin)

T1 sequence (O15229 whole entry): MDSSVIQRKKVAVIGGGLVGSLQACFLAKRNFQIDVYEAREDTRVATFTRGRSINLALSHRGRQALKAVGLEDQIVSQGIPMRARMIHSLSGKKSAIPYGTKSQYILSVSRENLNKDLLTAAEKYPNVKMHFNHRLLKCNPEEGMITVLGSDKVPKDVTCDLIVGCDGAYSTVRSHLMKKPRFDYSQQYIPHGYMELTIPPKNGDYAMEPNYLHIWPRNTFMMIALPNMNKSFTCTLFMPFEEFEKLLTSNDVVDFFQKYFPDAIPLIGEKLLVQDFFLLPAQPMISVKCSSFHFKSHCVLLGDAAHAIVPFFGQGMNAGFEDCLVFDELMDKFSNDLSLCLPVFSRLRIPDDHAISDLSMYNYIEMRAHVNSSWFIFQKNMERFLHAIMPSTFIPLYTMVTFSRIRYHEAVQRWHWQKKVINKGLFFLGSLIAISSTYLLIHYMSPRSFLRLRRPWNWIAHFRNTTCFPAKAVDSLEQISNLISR
Sequence of Kynurenine 3-monooxygenase (Mus musculus, UniProt Q91WN4) (Q91WN4 whole entry): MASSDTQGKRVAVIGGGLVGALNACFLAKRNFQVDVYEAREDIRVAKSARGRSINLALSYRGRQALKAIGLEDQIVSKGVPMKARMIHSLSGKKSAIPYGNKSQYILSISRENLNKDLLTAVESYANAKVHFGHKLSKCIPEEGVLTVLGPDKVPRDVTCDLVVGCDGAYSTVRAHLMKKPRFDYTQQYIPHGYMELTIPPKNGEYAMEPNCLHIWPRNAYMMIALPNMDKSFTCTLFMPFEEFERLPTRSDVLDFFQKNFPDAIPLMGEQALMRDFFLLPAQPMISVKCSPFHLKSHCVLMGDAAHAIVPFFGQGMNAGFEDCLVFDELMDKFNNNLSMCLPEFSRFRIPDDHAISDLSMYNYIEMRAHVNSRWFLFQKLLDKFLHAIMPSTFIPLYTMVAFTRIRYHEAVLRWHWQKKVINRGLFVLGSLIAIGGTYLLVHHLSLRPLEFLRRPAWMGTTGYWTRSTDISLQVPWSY
T2 sequence (O88867 whole entry): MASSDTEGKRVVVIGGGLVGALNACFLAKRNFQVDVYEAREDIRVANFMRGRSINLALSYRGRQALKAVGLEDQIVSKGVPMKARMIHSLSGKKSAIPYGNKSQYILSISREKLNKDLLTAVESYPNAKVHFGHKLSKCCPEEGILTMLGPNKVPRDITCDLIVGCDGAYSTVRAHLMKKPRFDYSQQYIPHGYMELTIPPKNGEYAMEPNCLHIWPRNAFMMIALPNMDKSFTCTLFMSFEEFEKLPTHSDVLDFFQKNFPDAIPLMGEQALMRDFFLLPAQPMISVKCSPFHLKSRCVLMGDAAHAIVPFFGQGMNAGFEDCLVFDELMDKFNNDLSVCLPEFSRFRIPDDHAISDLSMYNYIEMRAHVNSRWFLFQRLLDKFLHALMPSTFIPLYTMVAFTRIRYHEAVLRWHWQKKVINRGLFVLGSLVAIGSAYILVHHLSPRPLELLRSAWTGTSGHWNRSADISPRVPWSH

SMILES: Cc1cccc(-c2cc(C(=O)O)ncn2)c1
logD [1]: -0.19

SMILES: O=C(O)c1cc(-c2cc(Cl)c3occc3c2)ncn1
solubility [2]: 820 µg/mL (≈ 2.99 mM)
CLH (Liver): < 0.02
logD [1]: 0.85
Papp A→B [3]: 21.9 ×10⁻⁶ cm/s
Papp B→A [4]: 41 ×10⁻⁶ cm/s
CLH (Liver microsome [5]): < 0.02
CLH (Liver microsome [6]): < 0.02

SMILES: CS(=O)(=O)Nc1cc(-c2ccc(Cl)c(Cl)c2)ncn1
IC50 [7]: > 10 µM

SMILES: CC(=O)Nc1cc(-c2ccc(Cl)c(Cl)c2)ncn1
IC50 [7]: > 10 µM

SMILES: O=C(O)c1cc(-c2cccc(F)c2)ncn1
logD [1]: -0.8

SMILES: O=C(O)c1cc(-c2ccc(F)cc2F)ncn1
logD [1]: -0.88

SMILES: O=C(O)c1cc(-c2ccc(Cl)cc2F)ncn1
logD [1]: 0.44

SMILES: O=C(Nc1cc(-c2ccc(Cl)c(Cl)c2)ncn1)c1ccccc1
IC50 [7]: > 10 µM

SMILES: Cn1ccn(-c2cc(-c3ccc(Cl)c(Cl)c3)ncn2)c1=O
IC50 [7]: > 10 µM

SMILES: O=C(O)c1cc(-c2ccc(F)c(C(F)(F)F)c2)ncn1
logD [1]: 0.45

SMILES: Clc1ccc(-c2cc(-n3cccn3)ncn2)cc1Cl
IC50 [7]: > 10 µM

SMILES: Cn1nnc(-c2cc(-c3ccc(Cl)c(Cl)c3)ncn2)n1
IC50 [7]: > 10 µM

SMILES: O=c1[nH]ccn1-c1cc(-c2ccc(Cl)c(Cl)c2)ncn1
IC50 [7]: > 10 µM

SMILES: O=C(O)c1cc(-c2ccccc2)ncn1
logD [1]: -0.98

SMILES: O=C(O)c1cc(-c2cccc(Cl)c2F)ncn1
logD [1]: -0.34

SMILES: O=C(O)[C@H]1C[C@@H]1C(=O)c1ccc(Cl)c(Cl)c1
IC50 [13]: 20 nM

SMILES: O=C(O)c1cc(-c2cccc(C(F)(F)F)c2)ncn1
logD [1]: 0.36

SMILES: Clc1ccc(-c2cc(-n3ccnc3)ncn2)cc1Cl
IC50 [7]: > 10 µM

SMILES: O=C(O)c1cc(-c2cc(Cl)cc(Cl)c2)ncn1
logD [1]: 1.15

Now from value to compound:

logD [1]: -0.33
SMILES: Cc1ccc(-c2cc(C(=O)O)ncn2)cc1F

logD [1]: -0.11
SMILES: O=C(O)c1cc(-c2ccc(Cl)cc2)ncn1

solubility [2]: > 1000 µg/mL
CLH (Liver): < 0.02
logD [1]: 1.19
CLH (Liver microsome [5]): < 0.02
CLH (Liver microsome [6]): < 0.02
SMILES: O=C(O)c1cc(-c2ccc(OC3CCC3)c(Cl)c2)ncn1

solubility [2]: > 1000 µg/mL
logD [1]: 0.28
Papp A→B [3]: 15.8 ×10⁻⁶ cm/s
Papp B→A [4]: 31.3 ×10⁻⁶ cm/s
SMILES: COc1ccc(-c2cc(C(=O)O)ncn2)cc1Cl

logD [1]: 0.59
SMILES: COc1cc(-c2cc(C(=O)O)ncn2)ccc1Cl

solubility [2]: > 1000 µg/mL
CLH (Liver): < 0.02
logD [1]: 1.77
Papp A→B [3]: 10.5 ×10⁻⁶ cm/s
IC50 [8]: 17 nM
IC50 [9]: > 1000 nM
Papp B→A [4]: 17.1 ×10⁻⁶ cm/s
CLH (Liver microsome [5]): < 0.02
CLH (Liver microsome [6]): < 0.02
SMILES: O=C(O)c1cc(-c2ccc(OC(F)(F)F)c(Cl)c2)ncn1

solubility [2]: > 1000 µg/mL
CLH (Liver): < 0.02
CLH (Liver microsome [5]): < 0.02
CLH (Liver microsome [6]): < 0.02
SMILES: O=C(O)c1cc(-c2ccc(OC3COC3)c(Cl)c2)ncn1

logD [1]: 0.41
SMILES: O=C(O)c1cc(-c2ccc(F)c(Cl)c2)ncn1

solubility [2]: > 1000 µg/mL
IC50 [10]: 1.5 nM
logD [1]: -0.45
Papp A→B [3]: 13.6 ×10⁻⁶ cm/s
IC50 [8]: 2 nM
IC50 [9]: 86 nM
Papp B→A [4]: 26 ×10⁻⁶ cm/s
SMILES: O=C(O)c1cc(-c2ccc(F)c(F)c2)ncn1

logD [1]: 1.35
SMILES: O=C(O)c1cc(-c2ccc(C(F)(F)F)c(Cl)c2)ncn1

logD [1]: 0.4
SMILES: O=C(O)c1cc(-c2ccc(Cl)c(F)c2)ncn1

solubility [2]: 500 µg/mL (≈ 1.5 mM)
CLH (Liver): < 0.02
CLH (Liver microsome [5]): < 0.02
CLH (Liver microsome [6]): < 0.02
SMILES: O=C(O)c1cc(-c2ccc(OC3CCCCC3)c(Cl)c2)ncn1

solubility [2]: > 1000 µg/mL
CLH (Liver): < 0.02
logD [1]: 2.18
Papp A→B [3]: 20.5 ×10⁻⁶ cm/s
Papp B→A [4]: 16.7 ×10⁻⁶ cm/s
CLH (Liver microsome [5]): < 0.02
CLH (Liver microsome [6]): < 0.02
SMILES: O=C(O)c1cc(-c2ccc(OC3CCCC3)c(Cl)c2)ncn1

solubility [2]: 740 µg/mL (≈ 2.75 mM)
IC50 [10]: 6 nM
logD [1]: 1.12
IC50 [7]: 0.0006 µM
IC50 [11]: 33 nM
IC50 [12]: 72 nM
Papp A→B [3]: 41.4 ×10⁻⁶ cm/s
IC50 [8]: 3.2 nM
IC50 [9]: 105 nM
Papp B→A [4]: 32.4 ×10⁻⁶ cm/s
SMILES: O=C(O)c1cc(-c2ccc(Cl)c(Cl)c2)ncn1

solubility [2]: > 1000 µg/mL
IC50 [10]: 6.2 nM
logD [1]: 0.8
Papp A→B [3]: 24 ×10⁻⁶ cm/s
IC50 [8]: 4.1 nM
IC50 [9]: 100 nM
Papp B→A [4]: 35.3 ×10⁻⁶ cm/s
SMILES: Cc1ccc(-c2cc(C(=O)O)ncn2)cc1Cl

logD [1]: 0.12
SMILES: O=C(O)c1cc(-c2cccc(Cl)c2)ncn1

solubility [2]: > 1000 µg/mL
CLH (Liver): < 0.02
logD [1]: 1.28
Papp A→B [3]: 16.5 ×10⁻⁶ cm/s
Papp B→A [4]: 21.2 ×10⁻⁶ cm/s
CLH (Liver microsome [5]): < 0.02
CLH (Liver microsome [6]): < 0.02
SMILES: CC(C)Oc1ccc(-c2cc(C(=O)O)ncn2)cc1Cl

solubility [2]: > 1000 µg/mL
CLH (Liver): < 0.02
CLH (Liver microsome [5]): < 0.02
CLH (Liver microsome [6]): < 0.02
SMILES: O=C(O)c1cc(-c2ccc(OCC3CC3)c(Cl)c2)ncn1
